The source made the active and inactive calls. The rule behind the calls is not given here.

In test [1] the test system is PANC-1. Put plainly: Inhibition of Hh/GLI1-mediated PTCH mRNA expression in human PANC1 cells at 0.2 uM after 24 hrs by RT-PCR. In kind it is cell-based. In a few lines:
(§1)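 PANC1 cells treated, with untreated cells as control. Ptch mRNA was reverse transcribed with a two-step qRT-PCR kit and quantified by real-time PCR: 50 °C for 2 min, 95 °C for 2 min, then 40 cycles of 95 °C for 15 s and 60 °C for 30 s. Expression was compared with the untreated control.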

The test system of test [2] is PANC-1. Briefly: Inhibition of Hh/GLI1-mediated PTCH mRNA expression in human PANC1 cells at 0.4 uM after 24 hrs by RT-PCR. Type of test: cell-based. In a few lines:
as §1

For test [3], the system named is PANC-1. Briefly: Cytotoxicity against human PANC1 cells after 24 hrs by fluorimetric microculture cytotoxicity assay. In kind it is functional, cell-based. The settings on record: PANC-1, 24 h. In a few lines:
(§2)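 Cells plated at 1 × 10^4 per well in RPMI + 10% FBS and preincubated 24 h at 37 °C. Medium then replaced with fresh medium containing a range of compound concentrations at 0.05% DMSO. After 24 h exposure, proliferation measured by fluorometric microculture cytotoxicity assay (FMCA). n = 3, SD; IC50 reported.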

Test [4] relates to HaCaT. Put plainly: Inhibition of Hh/GLI1-mediated Bcl2 protein expression in human HaCaT cells expressing T-Rex system after 24 hrs by Western blot. Type of test: cell-based. In a few lines:
(§3)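 HaCaT cells carrying tetracycline-inducible exogenous GLI1 plated at 2 × 10^6 per 10 cm dish for 12 h at 37 °C, then induced with 1 µg/mL tetracycline for 12 h. Medium removed and compounds added at various concentrations for 24 h. Lysates in Tris/NaCl/deoxycholate/EDTA buffer with protease inhibitor run on 5% and 12.5% SDS-PAGE. Immunoblot for PTCH, BCL-2 and GLI1 with ECL detection.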

For test [5], the system named is PANC-1. Briefly: Inhibition of Hh/GLI1-mediated PTCH protein expression in human PANC1 cells after 24 hrs by Western blot. Type of test: cell-based. In a few lines:
(§4)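 PANC1 cells treated with compounds at various concentrations for 24 h. Lysates run on SDS-PAGE, transferred to PVDF and blocked 1 h in TBST with 5% milk. Primary antibodies (PTCH, BCL-2) 1 h at room temperature, secondary 1 h, then ECL detection. Same procedure as for the HaCaT blots.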
In general terms: A western blot detects proteins with antibodies after separation by electrophoresis.

A short description of test [6]: Cytotoxicity against mouse C3H10T1/2 cells after 24 hrs by fluorimetric microculture cytotoxicity assay. Type of test: cell-based. The settings on record: C3H 10T1/2, 24 h. In a few lines: as §2
The test system of test [7] is PANC-1. Put plainly: Inhibition of Hh/GLI1-mediated Bcl2 protein expression in human PANC1 cells after 24 hrs by Western blot. In kind it is cell-based. In a few lines:
as §4

Test [8] has as its system DU-145. Put plainly: Cytotoxicity against human DU145 cells after 24 hrs by fluorimetric microculture cytotoxicity assay. In kind it is functional, cell-based. The settings on record: DU-145, 24 h. In a few lines:
as §2

The test system of test [9] is HaCaT. Put plainly: Inhibition of Hh/GLI1-mediated PTCH protein expression in human HaCaT cells expressing T-Rex system after 24 hrs by Western blot. In kind it is cell-based. In a few lines: as §3
Test [10] can be described thus: Inhibition of Hh/GLI1-mediated transcription in human HaCaT cells expressing T-Rex system by luciferase reporter gene assay. Type of test: cell-based. In a few lines: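 HaCaT-GLI1-Luc cells (exogenous GLI1 under tetracycline control, T-REx) seeded at 2 × 10^5 per well. Compounds added after 12 h tetracycline induction, at 0.05% DMSO. GLI-dependent luciferase activity and cell viability read at the same time. n = 3, SD.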
In general terms: In a reporter assay the amount or activity of a reporter protein is the signal.

In test [11] the test system is PANC-1. Briefly: Inhibition of Hh/GLI1-mediated PTCH mRNA expression in human PANC1 cells at 2 and 4 uM after 24 hrs by RT-PCR.
Test [12] has as its system PANC-1. Briefly: Inhibition of Hh/GLI1-mediated PTCH mRNA expression in human PANC1 cells at 4 uM after 24 hrs by RT-PCR. Type of test: cell-based. In a few lines: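 Ptch mRNA from treated and untreated PANC1 cells reverse-transcribed with a two-step qRT-PCR kit. Real-time PCR: 50 °C 2 min, 95 °C 2 min, then 40 cycles of 95 °C 15 s and 60 °C 30 s. Compared with an untreated control; cyclopamine included as positive control.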

In the case of `CC1=C2C[C@H]3[C@@H](CC=C4C[C@@H](O)CC[C@@]43C)[C@@H]2CC[C@]12O[C@@H]1C[C@H](C)CN[C@H]1[C@H]2C`, the inhibition entry in [1] and in test [2] was “Active” throughout.
`CC1=C(C)[C@@]2(C)CCCC(C)(C)[C@@H]2CC1`: the IC50 (usually the midpoint of a concentration-inhibition curve) in test [3] is 15.1 µM; in test [6], above 100 µM; in test [8], 23.2 µM; in [10] it was 13.5 µM. The inhibition entry in test [4], in test [5], in test [7] and in test [9] was “Dose-dependent effect” in each case.
For the molecule `COC(=O)[C@]1(C)CCC[C@]2(C)c3cc4occc4c(C)c3C[C@@H](OC(C)=O)[C@@H]12` [TAEPEENIN D], the IC50 was 3.2 µM in [3], above 100 µM in test [6], 3.4 µM in test [8] and 1.6 µM in [10]. Moreover, the inhibition result in test [4], in test [5], in test [7] and in test [9] was “Dose-dependent effect” each time. Moreover, the inhibition result in [11] and in [12] was “Active” in each case.

Source of the values: ChEMBL document CHEMBL1157830, “Terpenoids and a flavonoid glycoside from Acacia pennata leaves as hedgehog/GLI-mediated transcriptional inhibitors” (J Nat Prod, 2010).
